Experimental data from different studies.
Protocols differ between the studies behind these lines.
Target: Tyrosine-protein kinase Mer (MERTK, Homo sapiens, UniProt Q12866)
Sequence (Q12866 21-999, as in one of the studies): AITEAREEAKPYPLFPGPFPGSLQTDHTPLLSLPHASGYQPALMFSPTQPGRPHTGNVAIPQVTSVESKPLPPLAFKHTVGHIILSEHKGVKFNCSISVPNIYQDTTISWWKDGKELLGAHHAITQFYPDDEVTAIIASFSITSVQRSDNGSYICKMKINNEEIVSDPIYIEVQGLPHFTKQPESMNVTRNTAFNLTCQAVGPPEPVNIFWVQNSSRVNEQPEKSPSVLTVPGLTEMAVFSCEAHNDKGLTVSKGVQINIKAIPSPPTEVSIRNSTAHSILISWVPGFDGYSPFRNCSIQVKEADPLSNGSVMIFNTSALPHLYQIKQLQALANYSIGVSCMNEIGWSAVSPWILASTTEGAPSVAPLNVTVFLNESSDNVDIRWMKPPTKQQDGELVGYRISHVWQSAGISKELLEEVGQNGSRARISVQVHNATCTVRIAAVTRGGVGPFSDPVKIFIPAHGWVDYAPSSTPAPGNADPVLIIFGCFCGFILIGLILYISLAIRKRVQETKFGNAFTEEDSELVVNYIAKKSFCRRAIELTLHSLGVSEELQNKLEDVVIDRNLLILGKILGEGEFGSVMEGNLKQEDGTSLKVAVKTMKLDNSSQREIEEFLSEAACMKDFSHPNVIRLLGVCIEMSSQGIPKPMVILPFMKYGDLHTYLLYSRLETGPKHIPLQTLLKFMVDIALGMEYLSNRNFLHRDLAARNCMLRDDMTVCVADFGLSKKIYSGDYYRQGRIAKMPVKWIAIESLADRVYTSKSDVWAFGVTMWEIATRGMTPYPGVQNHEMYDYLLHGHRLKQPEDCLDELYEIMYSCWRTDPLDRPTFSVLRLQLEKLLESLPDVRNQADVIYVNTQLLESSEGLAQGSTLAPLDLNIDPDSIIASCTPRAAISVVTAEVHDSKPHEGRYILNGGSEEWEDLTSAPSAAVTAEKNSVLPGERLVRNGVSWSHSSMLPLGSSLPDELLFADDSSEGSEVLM

CC(C)(C)c1cc(C=C(C#N)C#N)cc(Br)c1O — remaining activity (enzyme activity, inhibitor; 0.5 µM): 97.3%
COc1ncccc1-c1cnn2ccc(N3CCN(C(=O)OC(C)C)CC3)nc12 — remaining binding (binding, competition with immobilised ligand; 1 µM): 100%
COc1cc(Nc2ncc(F)c(Nc3ccc4c(n3)NC(=O)C(C)(C)O4)n2)cc(OC)c1OC — inhibition (binding, competition with immobilised ligand; 10 µM): 100%
Cn1cc(-c2cc(F)cc(N3CCn4c(cc5c4CCCC5)C3=O)c2CO)cc(Nc2ccc(N3CCN(C4COC4)CC3)cn2)c1=O — inhibition (enzyme activity, inhibitor; 0.1 µM): 11%
O=c1[nH]c2ccccc2n1C1CCN(Cc2ccc(-c3[nH]c4cc5ncnc5cc4nc3-c3ccccc3)cc2)CC1 — remaining signal (cell-free assay; 0.5 µM): 96.2%
C#Cc1n[nH]c2c(-c3cn(C(C)c4ccccn4)c(=O)[nH]c3=O)cc(F)cc12 (centres unmarked) — inhibition (enzyme activity, inhibitor; 1 µM): 99.6%
Cn1cc(-c2cccc(N3CCc4c(sc5c4CC(C)(C)C5)C3=O)c2CO)cc(Nc2ccncn2)c1=O — inhibition (enzyme activity, inhibitor; 1 µM): 1%
Cn1cncc1[C@@](O)(COc1ccc(C#N)cc1-c1ccc(OC(F)(F)F)cc1)c1ccc(C#N)cc1 — remaining binding (cell-free assay, competition with immobilised ligand; 1 µM): 69%
Nc1ncc(-c2nc(N3CCOCC3)nc(N3CCOCC3)n2)c(C(F)F)n1 — remaining binding (binding, competition with immobilised ligand; 10 µM): 87%
Cc1nn(C)cc1-c1nc2c(N3CCN(Cc4ccc(Cl)cc4)CC3)c(Cl)cnc2[nH]1 — remaining binding (binding, competition with immobilised ligand; 1 µM): 100%
N#CC1(c2ccccn2)CCN(Cc2cc(C(=O)O)c(=O)n3ccccc23)CC1 — remaining binding (cell-free assay, competition with immobilised ligand; 1 µM): 100%
